Published values pooled from the literature.
Lines come from different studies, so protocols differ.
VRK1: Serine/threonine-protein kinase VRK1 (VRK1, Homo sapiens, UniProt Q99986)
TNNI3K: Serine/threonine-protein kinase TNNI3K (TNNI3K, Homo sapiens, UniProt Q59H18)
SIRT6: NAD-dependent protein deacylase sirtuin-6 (SIRT6, Homo sapiens, UniProt Q8N6T7)
PBK: Lymphokine-activated killer T-cell-originated protein kinase (PBK, Homo sapiens, UniProt Q96KB5)
BRD7: Bromodomain-containing protein 7 (BRD7, Homo sapiens, UniProt Q9NPI1)

Structure (SMILES)	target	test	test system	conditions	quantity	result
CC(C)(O)c1cn(-c2ccc(-c3cccc(S(C)(=O)=O)c3)cc2)c(C(C)(C)c2ccccc2Cl)n1	Oxysterols receptor LXR-beta (NR1H2, Homo sapiens, UniProt P55055)	reporter gene, agonist	CV-1	–	Emax	72%
CC1(C)NC(=O)c2[nH]c3c(Cl)c(Cl)ccc3c2C1C#N (centres unmarked)	VRK1	thermal stability, DSF	–	10 µM	ΔTm	0.2 °C
Cc1ccc(C(=O)Nc2ccc(CN3CCN(C)CC3)c(C(F)(F)F)c2)cc1C#Cc1cnc2cccnn12	TNNI3K	cell-free assay	–	23.5 nM	remaining signal	50%
NC(=O)c1ccc(C(=O)NOCc2ccccc2Cl)cc1	SIRT6	enzyme activity, inhibitor, fluorescence	–	100 µM	inhibition	78.2%
CCC1(CC)NC(=O)c2c(c3ccc(Cl)c(Cl)c3n2C)C1C#N (centres unmarked)	PBK	thermal stability, DSF	–	10 µM	ΔTm	0 °C
Nc1nonc1-n1cc(C(=O)N/N=C/c2ccco2)nn1	SIRT6	enzyme activity, inhibitor, fluorescence	–	100 µM	remaining activity	40.9%
Oc1ccc(-c2nc(-c3ccncc3)c(-c3ccc(F)cc3)[nH]2)cc1	BRD7	thermal stability, DSF	–	10 µM	ΔTm	1.3 °C
Nc1nonc1-n1cc(C(=O)N/N=C/c2cccc(O)c2O)nn1	SIRT6	enzyme activity, inhibitor, fluorescence	–	100 µM	remaining activity	27.2%
NC(=O)c1ccc(C(=O)NOCc2ccc3nccnc3c2)cc1	SIRT6	enzyme activity, inhibitor, fluorescence	–	100 µM	inhibition	61.4%
Nc1nonc1-n1cc(C(=O)N/N=C/c2ccc(C(F)(F)F)cc2[N+](=O)[O-])nn1	SIRT6	enzyme activity, inhibitor, fluorescence	–	100 µM	remaining activity	24.9%
CN1CCC2(CC1)NC(=O)c1c(c3ccc(Cl)c(Cl)c3n1C)C2C#N (racemic)	PBK	thermal stability, DSF	–	10 µM	ΔTm	-0.2 °C
O=C(Nc1ccc(S(=O)(=O)N2CCC(Cl)CC2)cc1)c1ccc([N+](=O)[O-])o1	Voltage-dependent N-type calcium channel subunit alpha-1B (Cacna1b, Rattus norvegicus, UniProt Q02294)	cell-free assay	–	10 µM	inhibition	18%
Nc1nonc1-n1cc(C(=O)N/N=C/c2ccc([N+](=O)[O-])cc2)nn1	SIRT6	enzyme activity, inhibitor, fluorescence	–	100 µM	remaining activity	24.8%
NC(=O)c1ccc(C(=O)NOCc2cccc(F)c2)cc1	SIRT6	enzyme activity, inhibitor, fluorescence	–	100 µM	inhibition	74.1%
Cc1cnc(Nc2ccc(OCCN3CCCC3)cc2)nc1Nc1cccc(S(=O)(=O)NC(C)(C)C)c1	BRD7	thermal stability, DSF	–	10 µM	ΔTm	0.22 °C
NC(=O)c1ccc(C(=O)NOCc2ccc(C(F)(F)F)cc2)cc1	SIRT6	enzyme activity, inhibitor, fluorescence	–	100 µM	inhibition	87%

Structure (SMILES)	target	test	test system	conditions	quantity	result
Cn1c2c(c3ccccc31)C(C#N)C(C)(C)NC2=O (centres unmarked)	VRK1	thermal stability, DSF	–	10 µM	ΔTm	-0.1 °C
Cc1cc(NC(=O)c2cccc3cc(-c4cccc5[nH]nc(N)c45)ccc23)ccc1F	Angiopoietin-1 receptor (TEK, Homo sapiens, UniProt Q02763)	enzyme activity, inhibitor	–	0.1 µM	activity vs control	96%
Cc1cc2c(cc1N1C(=O)c3cccc4c(Cl)ccc(c34)C1=O)n(C)c(=O)n2C	BRD7	thermal stability, DSF	–	10 µM	ΔTm	2.3 °C
Nc1nonc1-n1cc(C(=O)N/N=C/c2ccccc2Cl)nn1	SIRT6	enzyme activity, inhibitor, fluorescence	–	100 µM	remaining activity	22.8%
Nc1ncnc2occ(-c3ccc(NC(=O)Nc4cc(C(F)(F)F)ccc4F)cc3)c12	TNNI3K	cell-free assay	–	20 µM	remaining signal	1.5%
NS(=O)(=O)c1ccc(C(=O)NOCc2ccccc2)cc1	SIRT6	enzyme activity, inhibitor, fluorescence	–	100 µM	inhibition	47.4%
Cn1c2c(c3ccc(Cl)c(Cl)c31)C(C#N)C(C)(C)NC2=O (centres unmarked)	VRK1	thermal stability, DSF	–	10 µM	ΔTm	0.1 °C
NC(=O)c1ccc(C(=O)NOCc2ccc(C(F)(F)F)c(Cl)c2)cc1	SIRT6	enzyme activity, inhibitor, fluorescence	–	100 µM	inhibition	90.4%
Cn1c2c(c3ccc(Cl)c(Cl)c31)C(C#N)C1(CCCC1)NC2=O (centres unmarked)	PBK	thermal stability, DSF	–	10 µM	ΔTm	0 °C
Cc1ccc(C(=O)NCc2ccsc2)cc1C#Cc1cn(C(C)C)c2ncnc(N)c12	[Pyruvate dehydrogenase (acetyl-transferring)] kinase isozyme 4, mitochondrial (PDK4, Homo sapiens, UniProt Q16654)	enzyme activity, inhibitor	–	1 µM	activity vs control	119%
Nc1nonc1-n1cc(C(=O)N/N=C/c2cccnc2)nn1	SIRT6	enzyme activity, inhibitor, fluorescence	–	100 µM	remaining activity	26%
Cn1c2c(Cl)c(Cl)ccc2c2cn[nH]c(=O)c21	PBK	thermal stability, DSF	–	10 µM	ΔTm	-0.3 °C
COc1ccc(Sc2ccc(CONC(=O)c3ccc(C(N)=O)cc3)cc2C(F)(F)F)cc1	SIRT6	enzyme activity, inhibitor, fluorescence	–	100 µM	inhibition	97.4%
N#CC1c2c([nH]c3c(Cl)c(Cl)ccc23)C(=O)NC12CCCCC2 (racemic)	PBK	thermal stability, DSF	–	10 µM	ΔTm	0.8 °C
NC(=O)c1ccc(C(=O)NOCc2ccc(Cl)cc2)cc1	SIRT6	enzyme activity, inhibitor, fluorescence	–	100 µM	inhibition	79.5%
Nc1nonc1-n1cc(C(=O)N/N=C/c2ccc(F)cc2)nn1	SIRT6	enzyme activity, inhibitor, fluorescence	–	100 µM	remaining activity	43%
